Laboratory results from ChEMBL document CHEMBL3045526, “Tailoring the structure of aminobisphosphonates to target plant P5C reductase” (J Agric Food Chem, 2008).

biological target: T1, Pyrroline-5-carboxylate reductase (Arabidopsis thaliana, UniProt P54904); assay: Inhibition of Arabidopsis thaliana P5C assessed as reduction in NADH oxidation incubated at 35 degC up to 10 min
T1 sequence (P54904 whole entry): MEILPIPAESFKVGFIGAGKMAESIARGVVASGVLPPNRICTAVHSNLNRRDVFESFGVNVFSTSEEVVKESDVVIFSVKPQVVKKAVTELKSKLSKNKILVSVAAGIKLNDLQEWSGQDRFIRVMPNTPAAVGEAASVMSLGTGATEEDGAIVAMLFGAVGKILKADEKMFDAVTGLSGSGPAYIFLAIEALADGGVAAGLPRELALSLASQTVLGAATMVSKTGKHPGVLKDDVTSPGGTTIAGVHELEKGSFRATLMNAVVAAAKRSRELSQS
Method in brief: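 P5C reductase partially purified from stationary-phase A. thaliana cultured cells. Forward reaction run in 100 mM Tris-HCl pH 8.0, 0.1 mM MgCl2, 2 mM DL-P5C, 0.25 mM NADH, with 0.15–0.20 nkat enzyme. A340 followed at 35 °C for up to 10 min against P5C-free blanks. Inhibitor final 5 µM–5 mM (pH 7.5–8.0), triplicate. IC50 by linear regression of % activity vs log concentration.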

Point of comparison: O=P(O)(O)C(Nc1cc(Cl)ccc1Cl)P(=O)(O)O [2,5-DICHLOROPHENYLAMINOMETHYLENEBISPHOSPHONIC ACID], IC50 0.73 mM. Against it:
- O=P(O)(O)C(O)c1cccc(Cl)c1Cl (racemic) [(2,3-DICHLOROPHENYL)(HYDROXY)METHYLPHOSPHONIC ACID] — 6.7-fold higher, 4.9 mM
- O=P(O)(O)C(O)c1ccc(Cl)cc1Cl (racemic) [(2,4-DICHLOROPHENYL)(HYDROXY)METHYLPHOSPHONIC ACID] — 7.9-fold higher, 5.8 mM
- O=P(O)(O)C(O)c1c(Cl)cccc1Cl (racemic) [(2,6-DICHLOROPHENYL)(HYDROXY)METHYLPHOSPHONIC ACID] — 11-fold higher, 8.1 mM
- O=P(O)(O)C(O)c1ccccc1Cl (racemic) [(2-CHLOROPHENYL)(HYDROXY)METHYLPHOSPHONIC ACID] — 9.7-fold higher, 7.1 mM
- O=P(O)(O)C(O)c1ccc(Cl)c(Cl)c1 (racemic) [(3,4-DICHLOROPHENYL)(HYDROXY)METHYLPHOSPHONIC ACID] — 1.9-fold higher, 1.4 mM
- O=P(O)(O)C(O)c1cccc(Cl)c1 (racemic) [(3-CHLOROPHENYL)(HYDROXY)METHYLPHOSPHONIC ACID] — 7-fold higher, 5.1 mM
- O=P(O)(O)C(O)c1ccc(Cl)cc1 (racemic) [(4-CHLOROPHENYL)(HYDROXY)METHYLPHOSPHONIC ACID] — 62-fold higher, 45.5 mM
- NC(c1cccc(Cl)c1Cl)P(=O)(O)O (racemic) [AMINO(2,3-DICHLOROPHENYL)METHYLPHOSPHONIC ACID] — 6.3-fold higher, 4.6 mM
- COc1cccc(C(N)P(=O)(O)O)c1OC (racemic) [AMINO(2,3-DIMETHOXYPHENYL)METHYLPHOSPHONIC ACID] — 22-fold higher, 16 mM
- NC(c1ccc(Cl)cc1Cl)P(=O)(O)O (racemic) [AMINO(2,4-DICHLOROPHENYL)METHYLPHOSPHONIC ACID] — 11-fold higher, 8.2 mM
- NC(c1ccccc1Br)P(=O)(O)O (racemic) [AMINO(2-BROMOPHENYL)METHYLPHOSPHONIC ACID] — 86-fold higher, 63 mM
- NC(c1ccccc1Cl)P(=O)(O)O (racemic) [AMINO(2-CHLOROPHENYL)METHYLPHOSPHONIC ACID] — 15-fold higher, 10.6 mM
- NC(c1ccccc1F)P(=O)(O)O (racemic) [AMINO(2-FLUOROPHENYL)METHYLPHOSPHONIC ACID] — 9-fold higher, 6.6 mM
- NC(c1cccc(Cl)c1)P(=O)(O)O (racemic) [AMINO(3-CHLOROPHENYL)METHYLPHOSPHONIC ACID] — 49-fold higher, 35.6 mM
- O=P(O)(O)C(Nc1cccc(Cl)c1Cl)P(=O)(O)O [2,3-DICHLOROPHENYLAMINOMETHYLENEBISPHOSPHONIC ACID] — 7.2-fold lower, 0.102 mM
- O=P(O)(O)C(Nc1ccc(Cl)cc1Cl)P(=O)(O)O [2,4-DICHLOROPHENYLAMINOMETHYLENEBISPHOSPHONIC ACID] — within 1.5-fold, 0.5 mM
- O=P(O)(O)C(Nc1c(Cl)cccc1Cl)P(=O)(O)O [2,6-DICHLOROPHENYLAMINOMETHYLENEBISPHOSPHONIC ACID] — 6.5-fold lower, 0.112 mM
- O=P(O)(O)C(Nc1ccc(Cl)c(Cl)c1)P(=O)(O)O [3,4-DICHLOROPHENYLAMINOMETHYLENEBISPHOSPHONIC ACID] — 2.7-fold lower, 0.268 mM
- O=P(O)(O)C(Nc1cc(Cl)cc(Cl)c1)P(=O)(O)O [(3,5-DICHLOROPHENYLAMINO)METHYLENEDIPHOSPHONIC ACID] — 9.5-fold lower, 0.077 mM
- O=P(O)(O)C(Nc1ccc(Cl)cc1)P(=O)(O)O [(4-CHLOROPHENYLAMINO)METHYLENEDIPHOSPHONIC ACID] — within 1.5-fold, 0.86 mM
